{"source": "paper PMC6160361", "about": "(Circulation, 2018)", "molecules": {"B1": {"name": "recombinant IgG1 antibody to oxLDL: recombinant IgG1 antibody to oxLDL infused in the GLACIER trial (antibody, chains of the INN, looked up, V domains shown)", "VH": "EVQLLESGGGLVQPGGSLRLSCAASGFTFSNAWMSWVRQAPGKGLEWVSSISVGGHRTYYADSVKGRSTISRDNSKNTLYLQMNSLRAEDTAVYYCARIRVGPSGGAFDYWGQGTLVTVSS", "VL": "QSVLTQPPSASGTPGQRVTISCSGSNTNIGKNYVSWYQQLPGTAPKLLIYANSNRPSGVPDRFSGSKSGTSASLAISGLRSEDEADYYCASWDASLNGWVFGGGTKLTVL"}}, "key": {"[1]": {"tested_on": "p18-specific CD4^+ T cells in human PBMC", "test": "DRB1*07:01-p18 tetramer staining of human PBMC by flow cytometry", "assay_type": "cell-based", "settings": "sCVD N=14, no sCVD N=15"}, "DRB1*04:01": {"target": "DRB1*04:01 (Homo sapiens, UniProt P01903+P01911, A100K/A169T/F76Y/I96L/K127E/L162R/M171V/N62H/P40V/Q125Y/R42H/S133A/S149N/S66Y/V115G/V209L/W38E)", "test": "MHC class II competitive binding assay, DRB1*04:01", "settings": "experimental competitive peptide binding", "procedure,_shortened": "(§1)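 Competitive inhibition assay using purified MHC class II molecules and a high-affinity radiolabelled MHC class II ligand. Binding given as IC50, taken as an approximation of Kd under the assay conditions. Test peptide stock in DMSO at 20 mg/ml, stored at −80°C.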"}, "[2]": {"tested_on": "p18:I-A^b+CD4^+ T cells (spleen)", "test": "p18:I-A^b tetramer staining of splenic CD4^+ T cells", "assay_type": "in vivo, mouse"}, "p18": {"tested_on": "p18", "settings": "vaccinated Apoe^−/− mice; Supplementary Figure 7"}, "[3]": {"test": "Plasma lipid analysis of vaccinated Apoe^−/− mice", "assay_type": "in vivo, mouse", "settings": "Supplementary Figure 6; 1xCFA + 4xIFA", "procedure,_shortened": "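Apoe−/− mice immunised 1xCFA + 4xIFA. Whole blood taken by cardiac puncture into EDTA at organ harvest and spun at 3000 × g for 15 min at 4°C. Plasma supernatant stored at −80°C to limit freeze/thaw, then sent for external lipid analysis.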"}, "splenic CD4^+ T cells": {"tested_on": "splenic CD4^+ T cells", "test": "IL-10 ELISPOT of splenic CD4^+ T cells restimulated with p18", "assay_type": "cell-based, mouse", "settings": "splenic CD4^+ T cells with antigen presenting cells and p18, 24 hours; 1xCFA and 1xIFA; N=9-10"}, "[4]": {"tested_on": "p18:I-A^b+CD4^+ T cells (peritoneal)", "test": "p18:I-A^b tetramer staining of peritoneal CD4^+ T cells, Nur77^GFP Apoe^−/− mice", "assay_type": "in vivo, mouse"}, "peritoneal Tregs": {"tested_on": "peritoneal Tregs", "test": "IL-10 production and Nrp-1 of Tregs after p18 immunization", "assay_type": "in vivo, mouse", "settings": "N=7"}, "peritoneal CD4^+ T cells [5]": {"tested_on": "peritoneal CD4^+ T cells", "assay_type": "in vivo, mouse"}, "peritoneal CD4^+ T cells [6]": {"tested_on": "peritoneal CD4^+ T cells", "test": "TCR activation", "assay_type": "in vivo, mouse"}, "Apoe^−/− mice": {"tested_on": "Apoe^−/− mice", "test": "Aortic atherosclerosis", "assay_type": "in vivo, mouse", "settings": "50 μg p18, 1xCFA + 4xIFA, western diet 13 weeks; vs adjuvant only; N=8-9"}, "[7]": {"tested_on": "DRB1*07:01-p18^+CD4^+ T cells", "assay_type": "cell-based, human"}, "DRB1*13:02": {"target": "DRB1*13:02 (Homo sapiens, UniProt P01903+P01911, A100E/A169T/K41T/L162R/M171V/P40S/Q125H/Q178H/Q39Y/Q99D/R42S/S66N/T262R/V115G/W38E/Y61H)", "test": "MHC class II competitive binding assay, DRB1*13:02", "settings": "experimental competitive peptide binding", "procedure,_shortened": "as §1"}, "peritoneal CD4^+ T cells [8]": {"tested_on": "peritoneal CD4^+ T cells", "assay_type": "in vivo, mouse", "settings": "1x CFA and 1x IFA, N=9-10"}, "DRB1*07:01": {"target": "DRB1*07:01 (Homo sapiens, UniProt P01903+P01911, A100R/A102G/A103Q/D57E/D86V/E43K/F76Y/K127E/L162R/M171V/P40G/Q125H/Q99D/R33Q/R42Y/R54Q/S133A/S66F/T210M/V115G/Y107V/Y59L/Y89S)", "test": "MHC class II competitive inhibition binding assay, DRB1*07:01", "settings": "experimental competitive peptide binding", "procedure,_shortened": "as §1"}, "atherosclerosis patients": {"tested_on": "atherosclerosis patients", "settings": "GLACIER trial; cited from earlier work"}, "[9]": {"settings": "spleen, vaccinated Apoe^−/− mice"}}, "note": "Read-outs that look alike come from different tables or passages of the source.", "data": [{"molecule": "SLFFSAQPFEITAST [p18]", "values": [{"measurement": "trend in p18-specific CD4^+ T cells in sCVD patients vs no sCVD", "setting": "[1]", "value": "did not reach statistical significance"}, {"measurement": "binding to DRB1*04:01", "setting": "DRB1*04:01", "value": "binds"}, {"measurement": "p18:I-A^b+CD4^+ T cells in spleen", "setting": "[2]; IL-10^GFP Apoe^−/− mice, N=4-5", "value": "increased"}, {"measurement": "FoxP3 expression of splenic p18:I-A^b+CD4^+ T cells vs adjuvant", "setting": "[2]; N=9-10", "value": "significantly more"}, {"measurement": "splenic bulk FoxP3^+CD4^+ T cells vs adjuvant only", "setting": "[2]; data not shown", "value": "did not find a significant difference"}, {"measurement": "IL-10 production of p18:I-A^b+FoxP3^+CD4^+ T cells", "setting": "[2]; spleen, IL-10^GFP Apoe^−/− mice, N=4-5", "value": "significantly more than in adjuvant-only controls"}, {"measurement": "IL-10 production of p18:I-A^b–FoxP3^+CD4^+ T cells", "setting": "[2]; spleen, tetramer-negative, N=4-5", "value": "did not increase"}, {"measurement": "central memory cells (CD62L^+CD44^+) among memory p18:I-A^b+CD4^+ T cells", "setting": "[2]; [9]", "value": 20, "unit": "%"}, {"measurement": "effector memory cells (CD62L^−CD44^+) among memory p18:I-A^b+CD4^+ T cells", "setting": "[2]; [9]", "value": 80, "unit": "%"}, {"measurement": "p18:I-A^b+CD4^+ T cells with memory phenotype (CD44^+)", "setting": "[2]; [9]", "value": "Most"}, {"measurement": "IgG1 antibodies to p18 in plasma", "setting": "p18", "value": "detected"}, {"measurement": "IgG2c antibodies to p18 in plasma", "setting": "p18", "value": "detected"}, {"measurement": "plasma lipids", "setting": "[3]", "value": "unchanged"}, {"measurement": "IL-10^+ spots (ELISPOT) vs adjuvant only", "setting": "splenic CD4^+ T cells", "value": "significantly more"}, {"measurement": "peritoneal p18:I-A^b+CD4^+ T cells, p18-immunized vs adjuvant", "setting": "[4]; Apoe^−/− mice fed CD or WD, Supplementary Figure 5", "value": "did not observe any significant differences"}, {"measurement": "ApoB p18-specific (PE- and APC-double positive) CD4^+ T cells", "setting": "[4]; increase vs adjuvant only, peritoneal, 1x CFA and 1x IFA, N=5-6", "value": "~ 3 -fold"}, {"measurement": "CD25^+FoxP3^+ Tregs among p18:I-A^b+CD4^+ T cells", "setting": "[4]; peritoneal, p18 immunized, N=5-6", "value": 40, "unit": "%"}, {"measurement": "Nur77^GFP+ cells among p18:I-A^b+CD4^+ T cells", "setting": "[4]; peritoneal, N=5-6", "value": "highly enriched"}, {"measurement": "CD25^+FoxP3^+ Tregs among p18:I-A^b–CD4^+ T cells", "setting": "[4]; tetramer-negative cells, peritoneal, p18 immunized, N=5-6", "value": 9, "unit": "%"}, {"measurement": "IL-10-producing cells among all Tregs", "setting": "peritoneal Tregs; FoxP3^+CD4^+ cells, vs adjuvant", "value": "significant expansion"}, {"measurement": "inducible Tregs (Nrp-1 negative) among classical Tregs", "setting": "peritoneal Tregs", "value": "Most"}, {"measurement": "IL-10-producing iTregs (Nrp-1^−FoxP3^+CD4^+)", "setting": "peritoneal Tregs; p18 immunized, from ~12%", "value": "~ 25%"}, {"measurement": "FoxP3 by intracellular staining of CD4^+ T cells", "setting": "peritoneal CD4^+ T cells [5]; Apoe^−/− mice, peritoneal, N=6, compared with YFP result", "value": "gave a similar result"}, {"measurement": "CD25^+FoxP3^+CD4^+ T cells of all CD4^+ T cells", "setting": "peritoneal CD4^+ T cells [5]; peritoneal cavity, FoxP3^YFPcreApoe^−/− mice, 2 weeks after immunization, 1xCFA s.c. + 1xIFA i.p., from ~6%, N=7", "value": "~ 12%"}, {"measurement": "Nur77^GFP+ frequency among CD25^+FoxP3^+ Tregs vs all CD4^+ T cells", "setting": "peritoneal CD4^+ T cells [6]; mice immunized with p18, 24 hours after restimulation", "value": "further elevated"}, {"measurement": "CD25^+FoxP3^+ Tregs in Nur77^GFP+ activated cell population", "setting": "peritoneal CD4^+ T cells [6]; p18 immunized mice, N=5-6, adjuvant only showed a similar fraction", "value": "significantly enriched"}, {"measurement": "reduction of lesion size, aortic arch", "setting": "Apoe^−/− mice", "value": "~ 35%"}, {"measurement": "reduction of lesion size, whole aorta", "setting": "Apoe^−/− mice", "value": "~ 35%"}, {"measurement": "Tregs co-expressing T-bet among DRB1*07:01-p18^+CD4^+ T cells", "setting": "[7]; no sCVD", "value": "1.2±0.5", "unit": "%"}, {"measurement": "FoxP3^+Rorγt^+ cells among p18-specific CD4^+ T cells", "setting": "[7]; patients with sCVD", "value": "significant increase"}, {"measurement": "Tregs co-expressing RORγt among DRB1*07:01-p18^+CD4^+ T cells", "setting": "[7]; sCVD donors, mean ± SEM", "value": "8.8±3.7", "unit": "%"}, {"measurement": "Tregs co-expressing T-bet among DRB1*07:01-p18^+CD4^+ T cells", "setting": "[7]; sCVD patients", "value": "4.1±1.4", "unit": "%"}, {"measurement": "Tregs co-expressing RORγt among DRB1*07:01-p18^+CD4^+ T cells", "setting": "[7]; sCVD^− participants", "value": "almost undetectable"}, {"measurement": "fraction of p18-specific CD4^+ T cells that are FoxP3^+ Tregs", "setting": "[7]; women with no sCVD", "value": "most"}, {"measurement": "binding to DRB1*13:02", "setting": "DRB1*13:02", "value": "binds"}, {"measurement": "abundance of Tregs in peritoneal cavity", "setting": "peritoneal CD4^+ T cells [8]; Apoe^−/− mice on CD or WD", "value": "significantly increased"}, {"measurement": "FoxP3^+Tbet^+ cells in peritoneal cavity", "setting": "peritoneal CD4^+ T cells [8]; CD or WD", "value": "increased"}, {"measurement": "FoxP3^+GATA3^+ cells in peritoneal cavity", "setting": "peritoneal CD4^+ T cells [8]", "value": "only observed in mice fed CD and not in mice fed WD"}, {"measurement": "binding to DRB1*07:01", "setting": "DRB1*07:01", "value": "binds"}]}, {"molecule": "B1", "values": [{"measurement": "efficacy in imaging studies", "setting": "atherosclerosis patients", "value": "failed to show efficacy"}]}]}
